# Measured values published in paper PMC13570607 (European journal of medicinal chemistry, 2025).
# Legend:
# TG2 = target: T1, TG2 (Homo sapiens, UniProt P21980); assay: TG2 transamidase activity in protein lysates of treated SKOV3 cells; format: cell-based
# T1 sequence (P21980 1-687): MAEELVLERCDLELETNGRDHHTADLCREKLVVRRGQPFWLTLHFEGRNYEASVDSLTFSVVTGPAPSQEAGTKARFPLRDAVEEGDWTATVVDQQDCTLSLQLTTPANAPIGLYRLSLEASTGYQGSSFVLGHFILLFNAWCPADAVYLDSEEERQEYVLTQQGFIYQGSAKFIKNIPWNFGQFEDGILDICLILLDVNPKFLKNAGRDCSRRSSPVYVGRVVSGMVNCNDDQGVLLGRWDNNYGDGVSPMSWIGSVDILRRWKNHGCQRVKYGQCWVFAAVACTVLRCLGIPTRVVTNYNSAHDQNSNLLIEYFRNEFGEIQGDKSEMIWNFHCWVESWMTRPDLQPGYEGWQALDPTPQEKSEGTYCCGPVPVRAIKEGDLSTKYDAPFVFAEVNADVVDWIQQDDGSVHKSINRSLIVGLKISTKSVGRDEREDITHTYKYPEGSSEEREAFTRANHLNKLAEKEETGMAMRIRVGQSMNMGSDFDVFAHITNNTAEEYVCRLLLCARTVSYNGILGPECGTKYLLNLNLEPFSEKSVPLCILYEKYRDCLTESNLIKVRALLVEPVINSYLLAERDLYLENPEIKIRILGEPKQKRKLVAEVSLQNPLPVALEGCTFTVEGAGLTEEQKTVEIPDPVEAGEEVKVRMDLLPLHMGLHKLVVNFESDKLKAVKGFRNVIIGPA
# Method in brief: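 SKOV3 cells were treated with 10 μM test compound for 24 h, and lysates were assayed in a colorimetric transamidase kit. Controls were a reference TG2 inhibitor at 20 μM, VHL ligand at 10 μM, 50 mM EDTA, and lysates of TG2-knockdown or control-shRNA cells. Lysates were incubated with assay mixture for 30 min at 37 °C, then washed, including a 0.1 M NaOH wash. Detection used streptavidin-HRP (1:2000, 15 min, 37 °C), then HRP substrate for 5 min, stopped, and read at 450 nm.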
# Kinetic solubility = format: physicochemical; settings: PBS pH 7.4; room temp 24 h
# Method in brief: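 A 10 mM DMSO stock was diluted 1 μL into 99 μL PBS pH 7.4. It was held at room temperature for 24 h, filtered, and quantified by LC/MS/MS.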
# Equilibrium solubility = format: physicochemical; settings: PBS pH 7.4; 24 h
# Method in brief: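 About 1-2 mg of dry compound was added to 1 mL PBS pH 7.4 in a test tube. The mixture was inverted for 24 h, then filtered, and the filtrate was quantified by LC/MS/MS.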
# [1] = Hepatic microsomal stability; format: in vitro ADME; settings: mouse liver microsomes 1 mg/mL; 1 μM compound; NADPH
# Method in brief: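 Incubation buffer was 100 mM potassium phosphate, pH 7.4. The reaction was started with NADPH (1 mM final). Aliquots taken at 0, 5, 10, 20, 40 and 60 min were quenched in acetonitrile (5x v:v), filtered and analysed by LC-MS/MS. Data were log-transformed to give half-life and intrinsic clearance.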
# [2] = Parallel Artificial Membrane Permeability Assay; format: in vitro ADME; settings: 5 μM; 37 °C; 5 h
# Method in brief: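 Passive permeability was measured on a pre-coated PAMPA plate. The donor (bottom) side held 0.02% BSA in PBS with compound added from DMSO solution. The receiver (top) side held 0.4% BSA in PBS. After 5 h at 37 °C, receiver samples were quantified by LC/MS/MS.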
"TG2 enzymatic (transamidase) activity (TG2; 10 μM, 24 hours)",Kinetic Solubility (Kinetic solubility) [µM],Equilibrium Solubility (Equilibrium solubility) [µM],TG2 enzymatic (transamidase) activity (TG2; 20 μM),Microsomal Stability Clint [1] [µL/min/mg],Microsomal Stability T1/2 [1] [min],PAMPA Permeability [2],Compound
no effect on transamidating activity,,,,,,,Cc1ncsc1-c1ccc(CNC(=O)[C@@H]2C[C@@H](O)CN2C(=O)[C@@H](N)C(C)(C)C)cc1 [VHL ligand 1]
,54.96,0.76,no effect on transamidating activity,46,15.2,2.60 10^−6 cm*s^−1,Cc1cc(N(C)C)nc(Nc2ccc(NC(=O)Cc3ccccc3)cc2)n1 [MT4]
